Legend:
Type in all cases: functional, cell-based
[1] = tested on: HeLa; assay: Cytotoxicity against human HeLa cells by MTT assay
Method in brief: (§1)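 Colorimetric MTT assay, run as quintuplicate dose-response tests. Cytotoxic effect was plotted against log10 of drug concentration for each cell line. IC50 is the concentration that reduced the optical density of treated cells by 50% relative to untreated cells. 5-fluorouracil served as control.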

[2] = tested on: A549; assay: Cytotoxicity against human A549 cells by MTT assay; method in brief: as §1
[3] = Cytotoxicity against human QGY cells by MTT assay; method in brief: as §1

SMILES	IC50 [1] [µM]	IC50 [2] [µM]	IC50 [3] [µM]
CCOC(=O)C12C(=O)OCC=C1COC2c1cc(OC)c(OC)c(OC)c1 (centres undefined)	5.4	13.3	> 1000
CCOC(=O)C12C(=O)OCC=C1COC2c1ccc(N(C)C)cc1 (centres undefined)	23.4	89.6	> 1000
CCOC(=O)C12C(=O)OCC=C1COC2c1ccc([N+](=O)[O-])cc1 (centres undefined)	53.4	36.8	> 1000
CCOC(=O)C12C(=O)OCC=C1COC2c1ccc(OC)cc1 (centres undefined)	18.3	9.3	> 1000
CCOC(=O)C12C(=O)OCC=C1COC2c1cc(OC)cc(OC)c1 (centres undefined)	16	> 1000	> 1000
CCOC(=O)C12C(=O)OCC=C1COC2c1cccc(Cl)c1 (centres undefined)	> 1000	28.4	> 1000
CCOC(=O)C12C(=O)OCC=C1COC2c1ccc(F)cc1 (centres undefined)	22.9	> 1000	> 1000
CCOC(=O)C12C(=O)OCC=C1COC2c1ccccn1 (centres undefined)	20.7	> 1000	> 1000
CCOC(=O)C12C(=O)OCC=C1COC2c1ccccc1F (centres undefined)	22.1	> 1000	> 1000
CCOC(=O)C12C(=O)OCC=C1COC2c1ccc(Cl)cc1 (centres undefined)	118	> 1000	> 1000
CCOC(=O)C12C(=O)OCC=C1COC2c1ccc(Br)cc1 (centres undefined)	48.7	> 1000	> 1000
CCOC(=O)C12C(=O)OCC=C1COC2c1ccc(C(C)(C)C)cc1 (centres undefined)	25.4	> 1000	> 1000
CCOC(=O)C12C(=O)OCC=C1COC2c1ccc(OC)c(OC)c1 (centres undefined)	10	> 1000	> 1000
CCOC(=O)C12C(=O)OCC=C1COC2c1ccc(Cl)c(Cl)c1 (centres undefined)	72.4	> 1000	> 1000
CCOC(=O)C12C(=O)OCC=C1COC2c1ccccc1 (centres undefined)	12.8	> 1000	> 1000
CCOC(=O)C12C(=O)OCC=C1COC2c1cccs1 (centres undefined)	30.4	> 1000	> 1000
CCOC(=O)C12C(=O)OCC=C1COC2c1ccco1 (centres undefined)	28.3	> 1000	> 1000
O=c1[nH]cc(F)c(=O)[nH]1 [FLUOROURACIL]	16.1	5.6	14.1
